The values that follow come from PubChem BioAssay.

Activity calls are given as the source filed them.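 The calls were made as follows, unless noted: active = visual image review flags a hit and inhibition of aggregation exceeds 20%; inconclusive = visual hit but inhibition at or below 20%; inactive = no hit on visual image review.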

Assay [1] in a line: inhibitors of TNFa-induced NFkB p65 translocation, primary screen, imaging, HUVEC, MLSMR starter and 10KST1 sets (AID 438;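 active = inhibition above 20% together with a positive visual image hit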;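 also: compound added about 3h40 before a 20 min TNFalpha stimulation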;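 as to inhibition: signal is the nuclear over cytoplasmic p65 intensity ratio per well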). The settings on record: HUVEC TNFa-induced p65 nuclear translocation; cell count: measured here: nuclei count (cytotoxicity indicator), at 2.08 µM; inhibition: at 2 µM, stronger effect = higher value, 0% TNFa-plus-vehicle, 100% no-TNFa wells.
Assay [2] can be described thus: reduction of polyQ htt aggregates in cells – imaging, exon1htt(103Q)mCFP cells, high-content imaging, primary screen (AID 483).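 Also: compound exposure lasted 3 days before fixation.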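 As to nuclei count: percent of the per-plate median nuclei count of sample wells.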 The settings on record: exon1htt(103Q)mCFP cell line, aggregate imaging, at 2 µM; inhibition of aggregation: stronger effect = higher value; nuclei count: measured here: cell count, toxicity.
A short description of assay [3]: endothelial E-selectin expression blockers – imaging, HUVEC, immunofluorescence, MLSMR starter and 10KST1 sets, primary screen (AID 487;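 active = visually confirmed hit in the image check and inhibition above 20%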;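 as to inhibition: signal is fraction of cell area covered by stained E-selectin grains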;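 as to nuclei count: 100% = median nuclei count of all wells on the same plate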). The following applies: HUVEC TNFalpha-induced E-selectin immunofluorescence imaging, at 2 µM; inhibition: stronger effect = higher value; nuclei count: measured here: cell number, toxicity.
In assay [4] the target is Voltage-gated potassium channel subunit beta-2 (Rattus norvegicus) (UniProt P62483). As to the kind of experiment: inhibitors of rat Kvbeta2 reductase activity – biochemical, NADPH fluorescence, primary screen (AID 622;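 active = fluorescence slope higher than the sample average by over 3 SD, cut at about -0.22 in these data, passing the limit was not always enough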;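 also: slope of raw intensity against log time taken from 70 to 1610 s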). The settings on record: recombinant KvBeta, 4-cyanobenzaldehyde reduction, at 10 µM, stronger effect = higher value.
Chain of Voltage-gated potassium channel subunit beta-2 (Rattus norvegicus) (P62483 whole entry, looked up): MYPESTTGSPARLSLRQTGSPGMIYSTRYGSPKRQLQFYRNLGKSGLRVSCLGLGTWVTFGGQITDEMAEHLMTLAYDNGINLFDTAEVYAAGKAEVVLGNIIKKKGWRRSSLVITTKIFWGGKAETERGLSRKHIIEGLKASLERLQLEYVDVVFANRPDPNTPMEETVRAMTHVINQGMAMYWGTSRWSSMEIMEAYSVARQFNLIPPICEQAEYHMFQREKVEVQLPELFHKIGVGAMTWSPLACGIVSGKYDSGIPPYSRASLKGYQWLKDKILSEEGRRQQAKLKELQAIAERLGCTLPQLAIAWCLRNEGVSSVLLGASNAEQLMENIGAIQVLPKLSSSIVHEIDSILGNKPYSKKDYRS
For assay [5] the target is unchanged. The experiment in a line: enhancers of rat Kvbeta2 NADPH turnover – biochemical, NADPH fluorescence, primary screen (AID 623;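 active = NADPH fluorescence slope more negative than the mean of all samples by about 3 SD, 99.7% confidence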;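 also: fluorescence intensity change per second fitted from 20 to 320 s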). The following applies: Recombinant KvBeta, NADPH fluorescence decrease slope, 10 min; at 10 µM; stronger effect = lower value.
The target in assay [6] is Muscarinic acetylcholine receptor M4 (Homo sapiens) (UniProt P08173). As to the kind of experiment: M4-linked GIRK flux change, two-sided – cell-based, HEK293 M4/GIRK, thallium flux, BTC-AM, M4 allosteric agonist project, primary screen (AID 625;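 active = fluorescence slope after compound addition differing from the mean of all tested samples at 99.7% confidence, mostly higher but some lower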;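 also: thallium influx through GIRK channels coupled to M4 in HEK293 cells with BTC-AM dye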). The following applies: at 10 µM, actives lie on both sides. Summed up:
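Assay system: HEK293 cells with M4 receptor and GIRK channels / Controls: carbachol and DMSO controls / Schedule: 1 h dye loading, 2 min kinetic read / Technique: kinetic fluorescence with BTC-AM dye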

Assay [7] can be described thus: blockers of RIG-like receptor reporter activation – cell-based, Sendai virus stimulus, luciferase, 10K MLSCN set, TLR/RLR signaling modifier project, primary screen (AID 602276;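 active = inhibition at or above 50% at 10 µM; inactive = inhibition below 50%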;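 also: firefly luciferase from ISG56 promoter only with Renilla not read in this screen; 0% = Sendai virus plus DMSO and 100% = medium plus DMSO without virus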). The settings on record: HEK293 RL24 IRF3 luciferase reporter, at 10 µM, stronger effect = higher value. A general note: Reporter assays use an easily measured gene product as a stand-in for the process of interest.

Assay [8] can be described thus: TLR3 IRF3 reporter activation blockers – cell-based, poly I:C stimulus, luciferase, 10K MLSCN set, primary screen (AID 602277;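 active = inhibition of the reporter signal at or above 50%; inactive = inhibition below 50%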). The following applies: HEK293-TLR3 RL24 IRF3 luciferase reporter, at 10 µM, stronger effect = higher value.

Chain of Muscarinic acetylcholine receptor M4 (Homo sapiens) (P08173 whole entry, looked up): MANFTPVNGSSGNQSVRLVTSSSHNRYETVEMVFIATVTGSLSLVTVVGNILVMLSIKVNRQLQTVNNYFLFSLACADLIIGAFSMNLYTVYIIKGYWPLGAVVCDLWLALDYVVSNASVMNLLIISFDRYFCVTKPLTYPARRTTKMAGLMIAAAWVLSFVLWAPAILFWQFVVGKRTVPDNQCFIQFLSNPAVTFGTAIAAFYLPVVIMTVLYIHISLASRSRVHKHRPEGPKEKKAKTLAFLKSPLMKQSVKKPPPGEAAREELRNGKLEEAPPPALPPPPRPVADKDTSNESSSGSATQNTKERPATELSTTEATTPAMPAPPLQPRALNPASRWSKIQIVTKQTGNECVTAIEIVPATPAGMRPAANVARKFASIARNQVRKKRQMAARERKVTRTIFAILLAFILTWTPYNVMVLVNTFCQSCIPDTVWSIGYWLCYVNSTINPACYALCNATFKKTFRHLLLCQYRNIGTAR

Turning to `Cc1nc2ccc(S(=O)(=O)NCC(=O)O)cc2s1`, the cell count in assay [1] turned out to be 423. For the same compound, the inhibition in assay [1] was 5.2% (inactive); in assay [3] it was -56.1% (inactive); in assay [7], -1.77% (inactive); in assay [8], 13% (inactive). Moreover, the inhibition of aggregation in assay [2] is -3% (inactive). Besides, the nuclei count in assay [2] worked out at 110%; in assay [3], 118%. For the same compound, the fluorescence slope in assay [4] is -0.45 (inactive); in assay [6], 0.00579 (inactive). Besides, in assay [5], the NADPH fluorescence slope is 4.8e-05 (inactive).

As for `Cn1c(=O)c(C(=S)NC(=O)C2CC2)c(N)n(Cc2ccccc2)c1=O`, the cell count in assay [1] came out at 381. Also, the inhibition in assay [1] was -8% (inactive); in assay [3] it was -77.3% (inactive); in assay [7], 10.8% (inactive); in assay [8], 14.5% (inactive). The inhibition of aggregation in assay [2] was 14.6% (inactive). Also, the nuclei count worked out at 111% in assay [2] and 141% in assay [3]. Moreover, the fluorescence slope is -0.48 (inactive) in assay [4] and 0.00619 (inactive) in assay [6]. Also, the NADPH fluorescence slope in assay [5] was -3.3e-05 (inactive).

Regarding `Cc1ccc(S(=O)(=O)N(C)CC(=O)NC2CC(C)(C)NC(C)(C)C2)cc1`, the cell count in assay [1] came to 331. The inhibition was -6.6% (inactive) in assay [1], 1.9% (inactive) in assay [3], 11.7% (inactive) in assay [7] and 22.6% (inactive) in assay [8]. The inhibition of aggregation in assay [2] was 6.2% (inactive). The results for the nuclei count in assay [2] and in assay [3] were 98.6% and 89.8%, respectively. For the same compound, the fluorescence slope was -0.555 (inactive) in assay [4] and 0.00697 (inactive) in assay [6]. Also, in assay [5], the NADPH fluorescence slope is -1.8e-05 (inactive).

As to `COc1ccc2c(c1)C(=NO)c1cc(OC)ccc1-2`, in assay [1], the cell count was determined as 667. For the same compound, the inhibition in assay [1] is -26.7% (inactive); in assay [3], -48.8% (inactive); in assay [7], -23.1% (inactive); in assay [8], -28.9% (inactive). In addition, the inhibition of aggregation in assay [2] is 15.4% (inactive). For the same compound, the results for the nuclei count in assay [2] and in assay [3] were 101% and 116%, respectively. For the same compound, the fluorescence slope in assay [4] is -0.373 (inactive); in assay [6] it was 0.00525 (inactive). Also, the NADPH fluorescence slope in assay [5] was -8e-05 (inactive).

In the case of `CN1CCCN(C(=O)c2cc(=O)[nH]c3ccccc23)c2nc3ccccc3nc21`, the cell count in assay [1] amounted to 369. The inhibition is -0.6% (inactive) in assay [1], -33% (inactive) in assay [3], 16.3% (inactive) in assay [7] and 34.1% (inactive) in assay [8]. In addition, the inhibition of aggregation in assay [2] is 5.4% (inactive). In addition, the nuclei count turned out to be 101% in assay [2] and 117% in assay [3]. The fluorescence slope in assay [4] was -0.394 (inactive); in assay [6], 0.00653 (inactive). The NADPH fluorescence slope in assay [5] was -0.000122 (inactive).

Take `Cc1ccc(NC(=O)CSc2nnc(NC(=O)CN3CCOCC3)s2)cc1`: in assay [1], the cell count is 294. The inhibition in assay [1] was -10% (inactive); in assay [3] it was -43.2% (inactive); in assay [7], 12.7% (inactive); in assay [8], 22.7% (inactive). Besides, in assay [2], the inhibition of aggregation was -0.1% (inactive). Further, the nuclei count in assay [2] came to 27.7%; in assay [3] it was 106%. The fluorescence slope is -0.438 (inactive) in assay [4] and 0.00533 (inactive) in assay [6]. The NADPH fluorescence slope in assay [5] is -7.3e-05 (inactive).

For `O=C(NCCN1CCOCC1)c1ccc2c(c1)N(Cc1ccccc1)C(=O)CS2`, the cell count in assay [1] was found to be 773. The inhibition is -9.5% (inactive) in assay [1], 20.7% (inactive) in assay [3], -1.65% (inactive) in assay [7] and 8.57% (inactive) in assay [8]. For the same compound, the inhibition of aggregation in assay [2] is -8.5% (inactive). Further, the nuclei count in assay [2] stood at 102%; in assay [3], 105%. Also, the fluorescence slope is -0.564 (inactive) in assay [4] and 0.00419 (inactive) in assay [6]. The NADPH fluorescence slope in assay [5] is 2e-05 (inactive).

Take `O=C(CSc1nc2[nH]ncc2c(=O)n1-c1ccccc1Br)NCc1ccco1`: the cell count in assay [1] was 517. In addition, the inhibition in assay [1] is -24% (inactive); in assay [3] it was -15.2% (inactive); in assay [7] it was 22.2% (inactive); in assay [8], 28.1% (inactive). In addition, the inhibition of aggregation in assay [2] is -8.3% (inactive). The nuclei count in assay [2] amounted to 83.4%; in assay [3] it was 95%. Besides, the fluorescence slope in assay [4] was -0.549 (inactive); in assay [6], 0.00777 (inactive). Besides, the NADPH fluorescence slope in assay [5] is -3.1e-05 (inactive).

For `CC(C)(C)C1=C[C@@H](CO)C[C@@H](CO)C1`, the cell count in assay [1] is 734. The inhibition is -3.5% (inactive) in assay [1], -25.8% (inactive) in assay [3], 10.7% (inactive) in assay [7] and 23.8% (inactive) in assay [8]. Also, in assay [2], the inhibition of aggregation was -19.6% (inactive). In addition, the nuclei count came to 103% in assay [2] and 138% in assay [3]. Moreover, the fluorescence slope in assay [4] was -0.391 (inactive); in assay [6] it was 0.00843 (inactive). Moreover, the NADPH fluorescence slope in assay [5] is -0.000123 (inactive).

As to `Cc1ccc(C(=O)Nc2nc3c(s2)CCCC3)o1`, the cell count in assay [1] was determined as 341. For the same compound, the inhibition in assay [1] was -4% (inactive); in assay [3], -96.9% (inactive); in assay [7], -30.4% (inactive); in assay [8] it was -89.5% (inactive). For the same compound, the inhibition of aggregation in assay [2] is -8.3% (inactive). In addition, the nuclei count in assay [2] worked out at 101%; in assay [3], 120%. In addition, the values for the fluorescence slope in assay [4] and in assay [6] were -0.561 (inactive) and 0.00262 (inactive), respectively. Moreover, the NADPH fluorescence slope in assay [5] was -4.4e-05 (inactive).

For `COc1ccc2nc(C)cc(N3CCOCC3)c2c1`, the cell count in assay [1] was 401. For the same compound, the inhibition in assay [1] is -8.1% (inactive); in assay [3], -34.7% (inactive); in assay [7], 16.2% (inactive); in assay [8], 18.7% (inactive). Besides, the inhibition of aggregation in assay [2] is -8% (inactive). Besides, the nuclei count was 104% in assay [2] and 84.3% in assay [3]. In addition, the fluorescence slope in assay [4] was -0.484 (inactive); in assay [6] it was 0.0041 (inactive). In addition, the NADPH fluorescence slope in assay [5] was -0.000239 (inactive).

`Cc1ccc2nc(NC(=O)C3CCN(S(=O)(=O)c4cccc5nsnc45)CC3)sc2c1`: the cell count in assay [1] came out at 540. Besides, the inhibition in assay [1] was 0% (inactive); in assay [3] it was 38.3% (inactive); in assay [7], -4.97% (inactive); in assay [8] it was -45% (inactive). In addition, the inhibition of aggregation in assay [2] is -1.9% (inactive). Besides, the values for the nuclei count in assay [2] and in assay [3] were 105% and 100%, respectively. For the same compound, the values for the fluorescence slope in assay [4] and in assay [6] were -0.414 (inactive) and 0.00593 (inactive), respectively. The NADPH fluorescence slope in assay [5] is -9.1e-05 (inactive).

On to `CCC(=O)n1nc(-c2ccco2)nc1N`, for which the cell count in assay [1] was found to be 594. Besides, the inhibition is -0.5% (inactive) in assay [1], -153% (inactive) in assay [3], 14.3% (inactive) in assay [7] and 15.1% (inactive) in assay [8]. In assay [2], the inhibition of aggregation is -13.1% (inactive). Further, the nuclei count in assay [2] was determined as 104%; in assay [3], 114%. Further, the fluorescence slope in assay [4] is -0.486 (inactive); in assay [6], 0.00538 (inactive). For the same compound, the NADPH fluorescence slope in assay [5] was -4.1e-05 (inactive).

With `Cn1c2ccccc2c2c(C(=O)NCCCN3CCCC3=O)cn(C3CCCCC3)c(=O)c21`, the cell count in assay [1] turned out to be 592. The inhibition in assay [1] was -17.5% (inactive); in assay [3], 20.1% (inactive); in assay [7], 9.9% (inactive); in assay [8], 15.9% (inactive). Further, in assay [2], the inhibition of aggregation was -29.3% (inactive). Further, the nuclei count was determined as 112% in assay [2] and 110% in assay [3]. Also, the values for the fluorescence slope in assay [4] and in assay [6] were -0.428 (inactive) and 0.00608 (inactive), respectively. Moreover, the NADPH fluorescence slope in assay [5] was 3.4e-05 (inactive).

Usually inhibition stands for the relative decrease from the control value, in per cent.
